ChEMBL document CHEMBL1122642, “Biomimetic approach to potential benzodiazepine receptor agonists and antagonists” (J Med Chem, 1984)

Biological target: GABA-A receptor; anion channel
Assay: In vitro inhibition of [3H]diazepam binding to rat cerebral cortical membrane benzodiazepine receptors
Conditions: not given
Outline: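 Thrice-washed rat cerebral cortex membranes in 50 mM Tris-HCl pH 7.4 (0.5–0.6 mg/mL protein), incubated 30 min at 4 °C with 2 nM [3H]diazepam plus test compound. Stopped with ice-cold Tris, then GF/B filtration and scintillation counting. Nonspecific binding with 3 μM unlabeled diazepam or clonazepam.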

Which Ki does the source give for `COC(=O)c1cc2[nH]cnc2cn1` here?
The Ki was greater than 50 µM.

Which Ki does the source give for `CCOC(=O)c1cc2c(cn1)[nH]c1ccccc12` here?
Its Ki is 0.001 µM.

Which Ki does the source give for `O=C(O)C1Cc2cc(O)c(O)cc2CN1` (configuration not stated) here?
Its Ki is greater than 50 µM.

Which Ki does the source give for `COC(=O)C1Cc2[nH]cnc2C(c2c(CO)cnc(C)c2O)N1` (configuration not stated) here?
Its Ki is greater than 50 µM.

For `COC(=O)c1cc2[nH]cnc2c(-c2ccccc2)n1`, which Ki is on record?
Its Ki is 10 µM.

Which Ki does the source give for `COC(=O)C1Cc2cc(OC)c(OC)cc2CN1` (configuration not stated) here?
The Ki was 32 µM.

With `OCc1cc2c3ccccc3nc-2c[nH]1` as the compound, how does the Ki read?
Its Ki is 1.47 µM.

For `O=c1ccc2nccc3c4ccccc4n1c23` [CANTHIN-6-ONE], which Ki is on record?
Its Ki is 10 µM.

For `Cc1ncc(CO)c(C2NCCc3ncn(C)c32)c1O` (configuration not stated), which Ki is on record?
The Ki was greater than 50 µM.

For `COC(=O)C1Cc2[nH]cnc2C(c2ccccc2)N1` (trans isomer), which Ki is on record?
Its Ki is greater than 50 µM.

With `COC(=O)c1cc2cc(OC)c(OC)cc2cn1` as the compound, how does the Ki read?
The Ki was 10 µM.

With `CC(=O)OCc1cc2c3ccccc3nc-2c[nH]1` as the compound, how does the Ki read?
Its Ki is 750 µM.

With `O=C(O)C1Cc2[nH]cnc2C(c2ccccc2)N1` (cis isomer) as the compound, how does the Ki read?
Its Ki is greater than 50 µM.

With `COC(=O)c1cc2c(cn1)[nH]c1ccccc12` [BETA-CCM] as the compound, how does the Ki read?
The Ki was 0.001 µM.

For `COC(=O)c1cc2c3ccccc3n3c(=O)ccc(n1)c23`, which Ki is on record?
The Ki was 0.1 µM.

For `COC(=O)C1Cc2ccccc2CN1` (configuration not stated), which Ki is on record?
The Ki was greater than 50 µM.

For `O=C1CCC2c3c(c4ccccc4n31)CCN2Cc1ccccc1` (configuration not stated), which Ki is on record?
The Ki was 11.2 µM.

Which Ki does the source give for `CC(=O)c1cc2c3ccccc3nc-2c[nH]1` here?
The Ki was 0.058 µM.

Which Ki does the source give for `O=C(O)C1Cc2[nH]cnc2CN1` (configuration not stated) here?
Its Ki is greater than 50 µM.

With `NC(=O)c1cc2c3ccccc3nc-2c[nH]1` as the compound, how does the Ki read?
The Ki was 0.068 µM.

Biological target: not listed separately
Assay: In vitro binding to GABA-A benzodiazepine receptor of rat cerebral cortical membranes
Conditions: not given
Outline: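 Rat cerebral cortex homogenised in Tris-HCl (50 mM, pH 7.4), washed three times by centrifugation at 20000g, 4 °C, and resuspended at 0.5–0.6 mg protein/mL. Incubated with 2 nM [3H]diazepam, 30 min, 4 °C. Stopped with ice-cold buffer, GF/B filtered, scintillation counted. Nonspecific binding with 3 μM unlabelled diazepam or clonazepam. […] Mean of two experiments.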

For `CN1C(=O)CN=C(c2ccccc2)c2cc(Cl)ccc21` [DIAZEPAM], which Kd is on record?
The Kd was 5.6 µM.

Species on record: Rattus norvegicus
Assay: In vitro inhibition of [3H]diazepam binding to GABA-A benzodiazepine receptor of rat cerebral cortical membranes at 50 uM
Format: cell membranes
Conditions: Membrane

Which Inhibition does the source give for `COC(=O)C1Cc2c3n(c4ccccc24)C(=O)CCC3N1Cc1ccccc1` (configuration not stated) here?
The Inhibition was 17%.
